Measurements reported in publication PMC6500982 (Cancer Science, 2019).

Assay: Safety and tolerability
Assay type: in vivo, human
How it was run: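 Patients (enrolled January 2015–February 2016) received oral test compound in four cohorts: 160, 320 or 480 mg QD, or 300 mg BID. Dosing continued until progression, unacceptable AEs or consent withdrawal. AEs were graded by CTCAE v4.0, alongside laboratory tests, vital signs and ECGs. The safety population was all patients receiving ≥1 dose.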

[1] = Japanese patients with B‐cell NHL and CLL

CC#CC(=O)N1CC[C@@H](n2c(=O)n(-c3ccc(Oc4ccccc4)cc3)c3c(N)ncnc32)C1 [tirabrutinib]
Myalgia, Any grade (320 mg QD N = 3): 0 n (%)
Myalgia, Grade ≥3 (320 mg QD N = 3): 0 n (%)
Nasopharyngitis, Any grade (320 mg QD N = 3): 0 n (%)
Nasopharyngitis, Grade ≥3 (320 mg QD N = 3): 0 n (%)
Nausea, Any grade (320 mg QD N = 3): 0 n (%)
Nausea, Grade ≥3 (320 mg QD N = 3): 0 n (%)
Neutropenia, Any grade (320 mg QD N = 3): 2 (66.7) n (%)
Neutropenia, Grade ≥3 (320 mg QD N = 3): 2 (66.7) n (%)
Pharyngitis, Any grade (320 mg QD N = 3): 0 n (%)
Pharyngitis, Grade ≥3 (320 mg QD N = 3): 0 n (%)
Pyrexia, Any grade (320 mg QD N = 3): 0 n (%)
Pyrexia, Grade ≥3 (320 mg QD N = 3): 0 n (%)
Rash, Any grade (320 mg QD N = 3): 2 (66.7) n (%)
Rash, Grade ≥3 (320 mg QD N = 3): 0 n (%)
Thrombocytopenia, Any grade (320 mg QD N = 3): 1 (33.3) n (%)
Thrombocytopenia, Grade ≥3 (320 mg QD N = 3): 0 n (%)
Upper respiratory tract inflammation, Any grade (320 mg QD N = 3): 1 (33.3) n (%)
Upper respiratory tract inflammation, Grade ≥3 (320 mg QD N = 3): 0 n (%)
Vomiting, Any grade (320 mg QD N = 3): 1 (33.3) n (%)
Vomiting, Grade ≥3 (320 mg QD N = 3): 0 n (%)
All AEs, Any grade (480 mg QD N = 4): 4 (100.0) n (%)
All AEs, Grade ≥3 (480 mg QD N = 4): 2 (50.0) n (%)
Anemia, Any grade (480 mg QD N = 4): 2 (50.0) n (%)
Anemia, Grade ≥3 (480 mg QD N = 4): 1 (25.0) n (%)
Arthralgia, Any grade (480 mg QD N = 4): 0 n (%)
Arthralgia, Grade ≥3 (480 mg QD N = 4): 0 n (%)
Aspartate aminotransferase increased, Any grade (480 mg QD N = 4): 1 (25.0) n (%)
Aspartate aminotransferase increased, Grade ≥3 (480 mg QD N = 4): 0 n (%)
Constipation, Any grade (480 mg QD N = 4): 1 (25.0) n (%)
Constipation, Grade ≥3 (480 mg QD N = 4): 0 n (%)
Cystitis, Any grade (480 mg QD N = 4): 0 n (%)
Cystitis, Grade ≥3 (480 mg QD N = 4): 0 n (%)
Diarrhea, Any grade (480 mg QD N = 4): 0 n (%)
Diarrhea, Grade ≥3 (480 mg QD N = 4): 0 n (%)
Dysgeusia, Any grade (480 mg QD N = 4): 1 (25.0) n (%)
Dysgeusia, Grade ≥3 (480 mg QD N = 4): 0 n (%)
Gamma‐glutamyltransferase increased, Any grade (480 mg QD N = 4): 0 n (%)
Gamma‐glutamyltransferase increased, Grade ≥3 (480 mg QD N = 4): 0 n (%)
Headache, Any grade (480 mg QD N = 4): 0 n (%)
Headache, Grade ≥3 (480 mg QD N = 4): 0 n (%)
Hypokalemia, Any grade (480 mg QD N = 4): 2 (50.0) n (%)
Hypokalemia, Grade ≥3 (480 mg QD N = 4): 0 n (%)
Hypophosphatemia, Any grade (480 mg QD N = 4): 2 (50.0) n (%)
Hypophosphatemia, Grade ≥3 (480 mg QD N = 4): 1 (25.0) n (%)
Insomnia, Any grade (480 mg QD N = 4): 0 n (%)
Insomnia, Grade ≥3 (480 mg QD N = 4): 0 n (%)
Leukopenia, Any grade (480 mg QD N = 4): 0 n (%)
Leukopenia, Grade ≥3 (480 mg QD N = 4): 0 n (%)
Lymphopenia, Any grade (480 mg QD N = 4): 1 (25.0) n (%)
Lymphopenia, Grade ≥3 (480 mg QD N = 4): 0 n (%)
Malaise, Any grade (480 mg QD N = 4): 1 (25.0) n (%)
Malaise, Grade ≥3 (480 mg QD N = 4): 0 n (%)
Myalgia, Any grade (480 mg QD N = 4): 0 n (%)
Myalgia, Grade ≥3 (480 mg QD N = 4): 0 n (%)
Nasopharyngitis, Any grade (480 mg QD N = 4): 0 n (%)
Nasopharyngitis, Grade ≥3 (480 mg QD N = 4): 0 n (%)
Nausea, Any grade (480 mg QD N = 4): 1 (25.0) n (%)
Nausea, Grade ≥3 (480 mg QD N = 4): 0 n (%)
Neutropenia, Any grade (480 mg QD N = 4): 1 (25.0) n (%)
Neutropenia, Grade ≥3 (480 mg QD N = 4): 1 (25.0) n (%)
Pharyngitis, Any grade (480 mg QD N = 4): 0 n (%)
Pharyngitis, Grade ≥3 (480 mg QD N = 4): 0 n (%)
Pyrexia, Any grade (480 mg QD N = 4): 0 n (%)
Pyrexia, Grade ≥3 (480 mg QD N = 4): 0 n (%)
Rash, Any grade (480 mg QD N = 4): 2 (50.0) n (%)
Rash, Grade ≥3 (480 mg QD N = 4): 0 n (%)
Thrombocytopenia, Any grade (480 mg QD N = 4): 1 (25.0) n (%)
Thrombocytopenia, Grade ≥3 (480 mg QD N = 4): 0 n (%)
Upper respiratory tract inflammation, Any grade (480 mg QD N = 4): 0 n (%)
Upper respiratory tract inflammation, Grade ≥3 (480 mg QD N = 4): 0 n (%)
Vomiting, Any grade (480 mg QD N = 4): 2 (50.0) n (%)
Vomiting, Grade ≥3 (480 mg QD N = 4): 0 n (%)
Patients with DLT (grade 3 pneumonitis) (Cohort 4 (300 mg BID), WM patient): 1 patient
Tolerability [1]: well tolerated
Tolerability confirmed up to (dose) [1]: up to 300 mg BID
Tolerability (Japanese patients with B‐cell NHL and CLL, listed as Tirabrutinib): generally well tolerated
Serious AEs reported as study drug‐related (Mallory‐Weiss syndrome, de novo reactivation of HBV, acute myeloid leukemia, pneumonitis (1 patient each)): 4
All AEs, Any grade (Total (all cohorts) N = 17): 17 (100.0) n (%)
All AEs, Grade ≥3 (Total (all cohorts) N = 17): 8 (47.1) n (%)
Anemia, Any grade (Total (all cohorts) N = 17): 3 (17.6) n (%)
Anemia, Grade ≥3 (Total (all cohorts) N = 17): 2 (11.8) n (%)
Arthralgia, Any grade (Total (all cohorts) N = 17): 3 (17.6) n (%)
Arthralgia, Grade ≥3 (Total (all cohorts) N = 17): 0 n (%)
Aspartate aminotransferase increased, Any grade (Total (all cohorts) N = 17): 2 (11.8) n (%)
Aspartate aminotransferase increased, Grade ≥3 (Total (all cohorts) N = 17): 0 n (%)
Constipation, Any grade (Total (all cohorts) N = 17): 3 (17.6) n (%)
Constipation, Grade ≥3 (Total (all cohorts) N = 17): 0 n (%)
Cystitis, Any grade (Total (all cohorts) N = 17): 2 (11.8) n (%)
Cystitis, Grade ≥3 (Total (all cohorts) N = 17): 0 n (%)
Diarrhea, Any grade (Total (all cohorts) N = 17): 3 (17.6) n (%)
Diarrhea, Grade ≥3 (Total (all cohorts) N = 17): 0 n (%)
Dysgeusia, Any grade (Total (all cohorts) N = 17): 2 (11.8) n (%)
Dysgeusia, Grade ≥3 (Total (all cohorts) N = 17): 0 n (%)
Gamma‐glutamyltransferase increased, Any grade (Total (all cohorts) N = 17): 2 (11.8) n (%)
Gamma‐glutamyltransferase increased, Grade ≥3 (Total (all cohorts) N = 17): 0 n (%)
Headache, Any grade (Total (all cohorts) N = 17): 2 (11.8) n (%)
Headache, Grade ≥3 (Total (all cohorts) N = 17): 0 n (%)
Hypokalemia, Any grade (Total (all cohorts) N = 17): 2 (11.8) n (%)
Hypokalemia, Grade ≥3 (Total (all cohorts) N = 17): 0 n (%)
Hypophosphatemia, Any grade (Total (all cohorts) N = 17): 2 (11.8) n (%)
Hypophosphatemia, Grade ≥3 (Total (all cohorts) N = 17): 1 (5.9) n (%)
Insomnia, Any grade (Total (all cohorts) N = 17): 3 (17.6) n (%)
Insomnia, Grade ≥3 (Total (all cohorts) N = 17): 0 n (%)
Leukopenia, Any grade (Total (all cohorts) N = 17): 2 (11.8) n (%)
Leukopenia, Grade ≥3 (Total (all cohorts) N = 17): 2 (11.8) n (%)
Lymphopenia, Any grade (Total (all cohorts) N = 17): 2 (11.8) n (%)
Lymphopenia, Grade ≥3 (Total (all cohorts) N = 17): 1 (5.9) n (%)
Malaise, Any grade (Total (all cohorts) N = 17): 3 (17.6) n (%)
Malaise, Grade ≥3 (Total (all cohorts) N = 17): 0 n (%)
Myalgia, Any grade (Total (all cohorts) N = 17): 2 (11.8) n (%)
Myalgia, Grade ≥3 (Total (all cohorts) N = 17): 0 n (%)
Nasopharyngitis, Any grade (Total (all cohorts) N = 17): 2 (11.8) n (%)
Nasopharyngitis, Grade ≥3 (Total (all cohorts) N = 17): 0 n (%)
Nausea, Any grade (Total (all cohorts) N = 17): 3 (17.6) n (%)
Nausea, Grade ≥3 (Total (all cohorts) N = 17): 0 n (%)
Neutropenia, Any grade (Total (all cohorts) N = 17): 4 (23.5) n (%)
Neutropenia, Grade ≥3 (Total (all cohorts) N = 17): 4 (23.5) n (%)
Pharyngitis, Any grade (Total (all cohorts) N = 17): 2 (11.8) n (%)
Pharyngitis, Grade ≥3 (Total (all cohorts) N = 17): 0 n (%)
Pyrexia, Any grade (Total (all cohorts) N = 17): 2 (11.8) n (%)
Pyrexia, Grade ≥3 (Total (all cohorts) N = 17): 0 n (%)
Rash, Any grade (Total (all cohorts) N = 17): 6 (35.3) n (%)
Rash, Grade ≥3 (Total (all cohorts) N = 17): 0 n (%)
Thrombocytopenia, Any grade (Total (all cohorts) N = 17): 2 (11.8) n (%)
Thrombocytopenia, Grade ≥3 (Total (all cohorts) N = 17): 0 n (%)
Upper respiratory tract inflammation, Any grade (Total (all cohorts) N = 17): 2 (11.8) n (%)
Upper respiratory tract inflammation, Grade ≥3 (Total (all cohorts) N = 17): 0 n (%)
Vomiting, Any grade (Total (all cohorts) N = 17): 5 (29.4) n (%)
Vomiting, Grade ≥3 (Total (all cohorts) N = 17): 0 n (%)
Tirabrutinib‐induced lymphocytosis (all patients): no tirabrutinib‐induced lymphocytosis observed
Anemia, grade ≥3 (grade 3 or 4) (all patients N = 17): 11.8%
Leukopenia, grade ≥3 (grade 3 or 4) (all patients N = 17): 11.8%
Neutropenia, grade ≥3 (grade 3 or 4) (all patients N = 17): 23.5%
Patients who developed grade ≥3 AEs (all patients N = 17): 47.1%
Patients with serious AEs (all patients N = 17): 7 patients
Maximum tolerated dose (MTD) (cohorts 160, 320, 480 mg QD and 300 mg BID): not reached
